Paper PMC11906766 (Scientific Reports, 2025)

How the values were obtained:
hMAO-A = biological target: T1, hMAO-A (Homo sapiens, UniProt P21397); experiment: hMAO-A inhibition assay; type: biochemical
T1 sequence (P21397 1-527): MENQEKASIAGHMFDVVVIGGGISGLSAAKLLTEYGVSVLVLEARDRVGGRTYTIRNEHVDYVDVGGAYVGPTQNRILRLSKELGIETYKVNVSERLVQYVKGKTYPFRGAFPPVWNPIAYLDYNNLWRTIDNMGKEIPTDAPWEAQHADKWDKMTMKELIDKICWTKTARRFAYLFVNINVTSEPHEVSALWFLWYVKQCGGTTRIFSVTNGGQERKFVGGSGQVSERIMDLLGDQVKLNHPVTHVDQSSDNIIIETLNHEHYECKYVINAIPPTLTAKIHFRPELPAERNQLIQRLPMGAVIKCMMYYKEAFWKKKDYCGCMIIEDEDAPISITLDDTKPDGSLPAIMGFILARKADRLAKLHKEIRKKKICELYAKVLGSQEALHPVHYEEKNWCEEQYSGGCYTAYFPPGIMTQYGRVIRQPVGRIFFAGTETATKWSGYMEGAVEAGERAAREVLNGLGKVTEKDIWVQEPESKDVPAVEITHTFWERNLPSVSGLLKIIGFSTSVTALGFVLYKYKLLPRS

hMAO-B = biological target: T2, hMAO-B (Homo sapiens, UniProt P27338); experiment: hMAO-B inhibition assay; type: biochemical; conditions: for inhibition at 1 µM: read-out: hMAO-B Inhibition (%), at 1 µM
T2 sequence (P27338 1-520): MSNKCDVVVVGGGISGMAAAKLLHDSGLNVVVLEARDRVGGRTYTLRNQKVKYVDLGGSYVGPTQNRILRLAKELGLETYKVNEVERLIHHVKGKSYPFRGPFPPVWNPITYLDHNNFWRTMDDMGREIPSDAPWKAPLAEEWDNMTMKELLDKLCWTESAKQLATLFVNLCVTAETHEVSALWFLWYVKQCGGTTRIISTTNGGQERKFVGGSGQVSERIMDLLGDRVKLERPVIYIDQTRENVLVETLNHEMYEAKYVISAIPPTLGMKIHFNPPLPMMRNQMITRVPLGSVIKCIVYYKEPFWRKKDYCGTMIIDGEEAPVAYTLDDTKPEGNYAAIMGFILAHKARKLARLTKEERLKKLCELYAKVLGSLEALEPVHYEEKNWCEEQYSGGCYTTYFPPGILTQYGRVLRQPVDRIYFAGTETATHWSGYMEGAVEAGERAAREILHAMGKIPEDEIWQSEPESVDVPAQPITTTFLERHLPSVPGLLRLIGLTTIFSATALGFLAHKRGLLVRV

LPS-stimulated BV2 cells = experiment: NO, TNF-α and IL-1β production in LPS-stimulated BV2 microglial cells; type: cell-based; conditions: LPS 100 ng/mL, 24 h
Method in brief: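 BV2 microglia were grown 48 h at 37 °C, then pre-treated with test compound for 6 h at 37 °C under 5% CO2, with 0.5% DMSO as vehicle. Medium was replaced by DMEM containing LPS 100 ng/mL (final) for 24 h at 37 °C. NO in the medium was measured with a nitric oxide assay kit; TNF-α and IL-1β by ELISA. Data are mean ± SD of ≥3 independent experiments, compared by Student's t-test.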

Row | IC50 (hMAO-A) | inhibition at 1 µM (hMAO-B) | Molecule | further results
1 | > 40 µM |  | O=C(C=Cc1ccccc1)c1ccccc1 [Compound 1, 1,3-diphenyl-2-propen-1-one, reference compound] | 
2 | > 40 µM | 14.5% | COc1ccc(/C=C/C(=O)c2ccc(Cl)s2)cc1OC [Compound 16, (E)−1-(5-chlorothiophen-2-yl)−3-(3,4-dimethoxyphenyl)prop-2-en-1-one] | 
3 | > 40 µM | 12.3% | COc1ccc(/C=C/C(=O)c2ccc(Br)s2)cc1OC [Compound 18, (E)−1-(5-bromothiophen-2-yl)−3-(3,4-dimethoxyphenyl)prop-2-en-1-one] | 
4 | > 40 µM | < 5% | COc1ccc(/C=C/C(=O)c2cccs2)cc1OC [Compound 10, (E)−3-(3,4-dimethoxyphenyl)−1-(thiophen-2-yl)prop-2-en-1-one] | 
5 | > 40 µM | < 5% | COc1ccc(/C=C/C(=O)c2ccco2)cc1O [Compound 20, (E)−1-(furan-2-yl)−3-(3-hydroxy-4-methoxyphenyl)prop-2-en-1-one] | 
6 | > 40 µM | 16.6% | COc1ccc(/C=C/C(=O)c2cccs2)cc1O [Compound 11, (E)−3-(3-hydroxy-4-methoxyphenyl)−1-(thiophen-2-yl)prop-2-en-1-one] | 
7 | > 40 µM | 28.2% | COc1ccc(/C=C/C(=O)c2ccc(C)s2)cc1O [Compound 19, (E)−3-(3-hydroxy-4-methoxyphenyl)−1-(5-methylthiophen-2-yl)prop-2-en-1-one] | 

Further lines, the molecule ahead of its results:

Row | Molecule | IC50 (hMAO-A) | inhibition at 1 µM (hMAO-B) | further results
8 | COc1ccc(/C=C/C(=O)c2cccs2)cc1 [Compound 9, (E)−3-(4-methoxyphenyl)−1-(thiophen-2-yl)prop-2-en-1-one] | > 40 µM | 51.7% | 
9 | lipopolysaccharide [LPS] |  |  | level of IL-1β compared to the control group (LPS-stimulated BV2 cells): 30.4 fold; level of NO compared to the control group (LPS-stimulated BV2 cells): 11.4 fold; level of TNF-α compared to the control group (LPS-stimulated BV2 cells): 26.3 fold
10 | COc1ccc(/C=C/C(=O)c2ccc[nH]2)cc1O [Compound 22, (E)−3-(3-hydroxy-4-methoxyphenyl)−1-(1H-pyrrol-2-yl)prop-2-en-1-one] | > 40 µM | < 5% | 
11 | O=C(/C=C/c1ccc2ccccc2c1)c1cccs1 [Compound 8, (E)−3-(naphthalen-2-yl)−1-(thiophen-2-yl)prop-2-en-1-one] | > 40 µM | 27% | 
12 | COc1ccc(/C=C/C(=O)c2ccc(C)o2)cc1O [Compound 21, (E)−3-(3-hydroxy-4-methoxyphenyl)−1-(5-methylfuran-2-yl)prop-2-en-1-one] | > 40 µM | < 5% | 
13 | O=C(/C=C/c1ccccc1)c1cccs1 [Compound 2, (E)−3-phenyl-1-(thiophen-2-yl)prop-2-en-1-one] | > 40 µM | 23.8% | IC50 (hMAO-B): 10.6 ± 1.4 µM; Selectivity Index (SI) (hMAO-B; SI = IC50 (hMAO-A) / IC50 (hMAO-B)): > 3
